SMILES strings stand for the structures. Calls of active or inactive are those of the source.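 How the source made its calls, unless noted: active means viability at or below 30% in both replicate assays; inconclusive means viability at or below 30% in just one of the two assays; inactive means the rest.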

Assay [1] is described as follows: reducers of endogenous Her2 protein level, primary screen, SKBR3 breast tumor cells, AlphaScreen, ATP viability (AID 461;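 active means Her2 level under about 52% in both replicate screens, with viability over 70% of control, limit read from the data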;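 on Her2 level: lower value means less Her2 protein in the cells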;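 on viability: percent of carrier control wells set as 100% viability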). As to conditions: 18-24 h, measured here: SKBR3 viability, ATP luminescence, at 10 µM.
Assay [2] addresses Receptor tyrosine-protein kinase erbB-2 (Homo sapiens) (UniProt P04626). The assay is described as above. The following applies: 18-24 h, at 10 µM, stronger effect = lower value.
The nature of assay [3]: SK-BR-3 cell growth inhibitors, pilot screen, 24 h, human (AID 572;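 active means viability at or below 10% of carrier control in both of two separate runs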;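 further: compound exposure lasted between 18 and 24 h rather than exactly 24 h; 100% = carrier-treated control wells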). The following applies: SK-BR-3 viability, CellTiter-Glo luminescence, at 10 µM, stronger effect = lower value. (In general: Cellular ATP, detected with luciferase, serves as a proxy for viable cell number.)
Assay [4] in a line: HUVEC growth inhibition – cell-based, human, primary screen (AID 575).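 Further: 100% = median of untreated cell wells with 0.1% DMSO on each plate.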 The following applies: HUVEC proliferation, CellTiter-Glo luminescence, 72 h; at 10 µM; stronger effect = lower value. A digest of the protocol:
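material = primary HUVEC, no more than 12 passages | input = 1250 cells per well | controls = vehicle and MePR control wells | measured by = CTG luminescence | times = 72 h compound incubation | format = collagen-coated 384-well format | read-out = % viability vs DMSO wells | doses = single 10 µM dose, 0.1% DMSO, from 5x medium stock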

A short description of assay [5]: growth inhibitors of H69AR lung tumor, primary screen, human, duplicate replicates (AID 580;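 active means viability at or under a set limit in both replicates, limit being median viability minus 3 SD, cut at about 48% in these data, passing the limit was not always enough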;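 further: 100% = mean luminescence of untreated wells and 0% = no signal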). As to conditions: H69AR lung tumor cells viability, ATP luminescence, 72 h; at 10 µM; stronger effect = lower value.
A short description of assay [6]: reversal of MRP1-mediated doxorubicin resistance, pilot screen, H69AR cells, doxorubicin co-treatment (AID 601;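 active means viability loss from added drug above about 55%, and viability with drug at most 40%, in both replicates, limit read from the data, passing the limit was not always enough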). As to conditions: CellTiter-Glo, 72 h, at 10 µM; for differential viability (reversal): stronger effect = higher value.
A short description of assay [7]: 384-well plate pilot, post-Golgi transport modulator project, inhibition of yeast transport mutant growth (AID 636; in the data active means inhibition above about 31%). The following applies: absorbance 615 nm, about 18 h, stronger effect = higher value.
A short description of assay [8]: growth suppression of yeast trafficking mutant, preliminary HTS, modulators of trafficking downstream of Golgi apparatus project, 1536-format plate, OD 615 nm (AID 637; in the data active means inhibition above about 30%). The following applies: yeast transport mutant growth, absorbance 615 nm, 18 h; stronger effect = higher value.
[9] abbreviates: H69AR cells + 2 uM doxorubicin, measured here: viability with 2 uM doxorubicin, stronger effect = lower value.
[10] abbreviates: H69AR cells, compound alone cytotoxicity.

Chain of Receptor tyrosine-protein kinase erbB-2 (Homo sapiens) (P04626 whole entry, looked up): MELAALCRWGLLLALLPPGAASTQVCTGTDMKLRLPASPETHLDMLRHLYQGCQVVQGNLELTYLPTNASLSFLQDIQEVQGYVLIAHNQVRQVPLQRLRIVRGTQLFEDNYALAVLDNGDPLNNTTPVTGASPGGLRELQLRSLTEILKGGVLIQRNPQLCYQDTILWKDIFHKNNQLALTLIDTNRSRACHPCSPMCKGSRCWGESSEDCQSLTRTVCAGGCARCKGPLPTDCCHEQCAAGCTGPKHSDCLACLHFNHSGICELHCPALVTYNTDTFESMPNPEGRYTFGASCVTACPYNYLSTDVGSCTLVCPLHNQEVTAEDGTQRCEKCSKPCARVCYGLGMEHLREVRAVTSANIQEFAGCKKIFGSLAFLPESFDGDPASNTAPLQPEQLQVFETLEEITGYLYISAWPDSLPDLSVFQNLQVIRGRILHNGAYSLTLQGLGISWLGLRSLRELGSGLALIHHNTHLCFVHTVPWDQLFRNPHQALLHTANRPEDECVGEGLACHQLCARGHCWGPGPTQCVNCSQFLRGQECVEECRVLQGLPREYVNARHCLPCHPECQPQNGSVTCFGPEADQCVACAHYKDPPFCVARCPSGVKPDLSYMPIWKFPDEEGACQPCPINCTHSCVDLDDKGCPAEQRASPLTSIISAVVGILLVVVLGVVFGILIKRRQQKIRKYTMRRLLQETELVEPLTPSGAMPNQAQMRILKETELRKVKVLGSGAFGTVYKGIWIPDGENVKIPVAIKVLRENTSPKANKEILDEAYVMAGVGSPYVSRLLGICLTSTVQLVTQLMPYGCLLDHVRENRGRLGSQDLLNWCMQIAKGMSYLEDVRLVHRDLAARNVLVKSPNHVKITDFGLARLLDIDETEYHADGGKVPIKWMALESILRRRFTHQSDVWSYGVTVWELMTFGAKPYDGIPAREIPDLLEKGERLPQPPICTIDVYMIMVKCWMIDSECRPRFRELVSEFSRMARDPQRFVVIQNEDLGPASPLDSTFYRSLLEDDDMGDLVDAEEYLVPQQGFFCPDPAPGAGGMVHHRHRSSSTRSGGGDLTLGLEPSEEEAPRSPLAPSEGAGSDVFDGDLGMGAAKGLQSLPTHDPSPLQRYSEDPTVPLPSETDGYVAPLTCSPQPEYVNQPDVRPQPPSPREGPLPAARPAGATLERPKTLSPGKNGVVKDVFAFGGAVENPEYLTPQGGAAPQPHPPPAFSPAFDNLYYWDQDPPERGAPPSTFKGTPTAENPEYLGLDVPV

Usually viability stands for a read-out of living cells in per cent, often relative to untreated cells. In general, inhibition refers to the drop in the measured response relative to a control, in per cent. For the compound `Cc1ccc(S(=O)(=O)N[C@@H](C)C(=O)N2CCC(C(=O)N3CCC[C@H]3C(=O)O)CC2)cc1`, the viability in assay [1] is 98%; in assay [3] it was 98% (inactive); in assay [4], 88.7% (inactive); in assay [5] it was 102% (inactive); in assay [6] (setting [9]), 93.6%; in assay [6] (setting [10]) it was 102%. Further, the Her2 level in assay [2] was 100% (inactive). Besides, the differential viability (reversal) in assay [6] (H69AR cells + 2 uM doxorubicin) is 8.07% (inactive). Besides, the inhibition was -4.4% (inactive) in assay [7] and 1.31% (inactive) in assay [8].
As to `N#CCCCCn1c(-c2cncs2)nc2ccccc21`, the viability is 93.5% in assay [1]; 93.5% (inactive) in assay [3]; 84.2% (inactive) in assay [4]; 93.8% (inactive) in assay [5]; 80.3% in assay [6] (setting [9]); 93.8% in assay [6] (setting [10]). The Her2 level in assay [2] is 126% (inactive). Moreover, in assay [6] (H69AR cells + 2 uM doxorubicin), the differential viability (reversal) is 13.5% (inactive). Besides, the inhibition is -5% (inactive) in assay [7] and -5.33% (inactive) in assay [8].
Consider `CN(C)c1nc(N)nc(-c2nc3ccccc3s2)n1`, for which the viability is 73% in assay [1]; 73% (inactive) in assay [3]; 85.1% (inactive) in assay [4]; 91.7% (inactive) in assay [5]; 85.3% in assay [6] (setting [9]); 91.7% in assay [6] (setting [10]). For the same compound, the Her2 level in assay [2] was 89% (inactive). Besides, the differential viability (reversal) in assay [6] (H69AR cells + 2 uM doxorubicin) was 6.39% (inactive). The results for the inhibition in assay [7] and in assay [8] were -6.62% (inactive) and -1.64% (inactive), respectively.
For the compound `O=C(CSc1nnc(Cn2cnc3ccccc32)o1)c1ccccc1`, the viability is 124% in assay [1]; 124% (inactive) in assay [3]; 61.8% (inactive) in assay [4]; 73.3% (inactive) in assay [5]; 83.2% in assay [6] (setting [9]); 73.3% in assay [6] (setting [10]). Moreover, the Her2 level in assay [2] is 86.5% (inactive). In addition, the differential viability (reversal) in assay [6] (H69AR cells + 2 uM doxorubicin) was -9.91% (inactive). Besides, the inhibition was -6.84% (inactive) in assay [7] and 3.49% (inactive) in assay [8].
On to `Cc1nc(/N=C\N(C)C)sc1C(=O)Nc1ccccc1`, for which the viability in assay [1] was 93%; in assay [3], 93% (inactive); in assay [4], 100% (inactive); in assay [5], 96.2% (inactive); in assay [6] (setting [9]) it was 94.3%; in assay [6] (setting [10]), 96.2%. For the same compound, the Her2 level in assay [2] was 82% (inactive). Further, the differential viability (reversal) in assay [6] (H69AR cells + 2 uM doxorubicin) was 1.87% (inactive). Also, the inhibition in assay [7] was -5.81% (inactive); in assay [8], -8% (inactive).
For `COC(=O)CC1C(=O)NCCN1C(=O)NC1CCCCC1` (stereo not given), the viability in assay [1] is 94%; in assay [3], 94% (inactive); in assay [4], 104% (inactive); in assay [5], 98.8% (inactive); in assay [6] (setting [9]), 91.7%; in assay [6] (setting [10]) it was 98.8%. For the same compound, in assay [2], the Her2 level was 114% (inactive). The differential viability (reversal) in assay [6] (H69AR cells + 2 uM doxorubicin) is 7.06% (inactive). In addition, the inhibition is -9.59% (inactive) in assay [7] and -6.98% (inactive) in assay [8].
As to `COc1ccccc1N1CCN(C(=O)c2oc3cc(C)c(C)cc3c2C)CC1`, the viability in assay [1] is 117%; in assay [3], 117% (inactive); in assay [4] it was 82.4% (inactive); in assay [5] it was 92.7% (inactive); in assay [6] (setting [9]) it was 94.9%; in assay [6] (setting [10]), 92.7%. In assay [2], the Her2 level was 104% (inactive). Further, the differential viability (reversal) in assay [6] (H69AR cells + 2 uM doxorubicin) was -2.22% (inactive). Besides, the values for the inhibition in assay [7] and in assay [8] were -1.18% (inactive) and -2.62% (inactive), respectively.
On to `C=CCSC1=C(C#N)C(c2ccccc2Cl)CC(=O)N1` (stereo not given), for which the viability in assay [1] is 72%; in assay [3], 72% (inactive); in assay [4], 103% (inactive); in assay [5] it was 96.5% (inactive); in assay [6] (setting [9]) it was 95.1%; in assay [6] (setting [10]) it was 96.5%. Further, in assay [2], the Her2 level was 85.5% (inactive). Besides, in assay [6] (H69AR cells + 2 uM doxorubicin), the differential viability (reversal) is 1.45% (inactive). In addition, the inhibition was 0.27% (inactive) in assay [7] and -2.26% (inactive) in assay [8].
Regarding `COc1ccc2c(=O)c3c(=O)n(Cc4ccco4)c(C(C)C)nc3oc2c1`, the viability in assay [1] was 96%; in assay [3] it was 96% (inactive); in assay [4] it was 101% (inactive); in assay [5], 99.4% (inactive); in assay [6] (setting [9]), 90.1%; in assay [6] (setting [10]), 99.4%. The Her2 level in assay [2] is 93% (inactive). Also, the differential viability (reversal) in assay [6] (H69AR cells + 2 uM doxorubicin) is 9.28% (inactive). The inhibition in assay [7] was -3.73% (inactive); in assay [8], -9.52% (inactive).
`COc1ccc(OCC(=O)N2CCN(C(=O)c3cccs3)CC2)cc1`: the viability in assay [1] is 117%; in assay [3], 117% (inactive); in assay [4], 83.5% (inactive); in assay [5] it was 87.4% (inactive); in assay [6] (setting [9]), 85.6%; in assay [6] (setting [10]), 87.4%. For the same compound, the Her2 level in assay [2] is 82.5% (inactive). Also, in assay [6] (H69AR cells + 2 uM doxorubicin), the differential viability (reversal) was 1.78% (inactive). The inhibition was -3.29% (inactive) in assay [7] and -2.9% (inactive) in assay [8].
For the compound `CC(=O)c1c(C)nn(CC(O)COc2ccc3c(c2)CCC3)c1C` (stereo not given), the viability in assay [1] is 93.5%; in assay [3], 93.5% (inactive); in assay [4], 94.4% (inactive); in assay [5], 87.4% (inactive); in assay [6] (setting [9]) it was 83.9%; in assay [6] (setting [10]) it was 87.4%. Moreover, the Her2 level in assay [2] is 105% (inactive). In addition, the differential viability (reversal) in assay [6] (H69AR cells + 2 uM doxorubicin) was 3.44% (inactive). Besides, the inhibition was 1.33% (inactive) in assay [7] and -6.03% (inactive) in assay [8].
For `CCc1ccccc1N=C1SCC(=O)N1C`, the viability is 96.5% in assay [1]; 96.5% (inactive) in assay [3]; 87.9% (inactive) in assay [4]; 97% (inactive) in assay [5]; 86.8% in assay [6] (setting [9]); 97% in assay [6] (setting [10]). In assay [2], the Her2 level is 102% (inactive). Further, in assay [6] (H69AR cells + 2 uM doxorubicin), the differential viability (reversal) is 10.1% (inactive). The results for the inhibition in assay [7] and in assay [8] were -6.67% (inactive) and -4.26% (inactive), respectively.
Turning to `CCC(=O)/C=C1\Sc2ccc(OC)cc2N1CCO`, the viability in assay [1] is 120%; in assay [3], 120% (inactive); in assay [4], 98.6% (inactive); in assay [5] it was 87.8% (inactive); in assay [6] (setting [9]), 85.7%; in assay [6] (setting [10]) it was 87.8%. In addition, in assay [2], the Her2 level was 98% (inactive). Besides, the differential viability (reversal) in assay [6] (H69AR cells + 2 uM doxorubicin) was 2.07% (inactive). Moreover, the results for the inhibition in assay [7] and in assay [8] were -4.21% (inactive) and -4.68% (inactive), respectively.
As for `COC(=O)C1=C(C)Nc2nnnn2C1c1cccs1` (stereo not given), the viability in assay [1] is 95.5%; in assay [3], 95.5% (inactive); in assay [4], 104% (inactive); in assay [5] it was 96.9% (inactive); in assay [6] (setting [9]), 93.8%; in assay [6] (setting [10]) it was 96.9%. For the same compound, the Her2 level in assay [2] was 101% (inactive). The differential viability (reversal) in assay [6] (H69AR cells + 2 uM doxorubicin) is 3.09% (inactive). The inhibition is 2.84% (inactive) in assay [7] and 5.71% (inactive) in assay [8].
`COc1ccccc1OCC(=O)N1CCNC1=O`: the viability is 90% in assay [1]; 90% (inactive) in assay [3]; 84% (inactive) in assay [4]; 102% (inactive) in assay [5]; 90% in assay [6] (setting [9]); 102% in assay [6] (setting [10]). Also, the Her2 level in assay [2] is 96.5% (inactive). Also, the differential viability (reversal) in assay [6] (H69AR cells + 2 uM doxorubicin) was 12.2% (inactive). In addition, the inhibition in assay [7] was -1.73% (inactive); in assay [8], -0.98% (inactive).
Regarding `COCCNC(=O)C(c1ccncc1)N(C(=O)Cn1nnc2ccccc21)c1ccc(OC)cc1` (stereo not given), the viability in assay [1] is 96%; in assay [3], 96% (inactive); in assay [4] it was 97.7% (inactive); in assay [5], 104% (inactive); in assay [6] (setting [9]), 95.1%; in assay [6] (setting [10]), 104%. Besides, the Her2 level in assay [2] was 73.5% (inactive). The differential viability (reversal) in assay [6] (H69AR cells + 2 uM doxorubicin) is 9.12% (inactive). The inhibition in assay [7] was -7.03% (inactive); in assay [8] it was 8.03% (inactive).

The values are drawn from PubChem BioAssay.
